Source: PubChem BioAssay AID602299 (The Scripps Research Institute Molecular Screening Center, 2012)
Active and inactive are the calls of the source.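 The calls were made as follows: active = inhibition of 50% or more of probe labeling of the enzyme band; inactive = inhibition below 50%.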

target: Diacylglycerol lipase-beta (Mus musculus) (UniProt Q91WC9); assay: mouse DAGLb inhibitors by competitive ABPP, late-stage follow-up, biochemical, gel-based fluorescence, overexpressed mouse, set 2 (AID 602299); details: HEK293T membrane overexpressed mouse DAGLb, at 10 µM, active compounds read high
Sequence (Q91WC9 whole entry, looked up): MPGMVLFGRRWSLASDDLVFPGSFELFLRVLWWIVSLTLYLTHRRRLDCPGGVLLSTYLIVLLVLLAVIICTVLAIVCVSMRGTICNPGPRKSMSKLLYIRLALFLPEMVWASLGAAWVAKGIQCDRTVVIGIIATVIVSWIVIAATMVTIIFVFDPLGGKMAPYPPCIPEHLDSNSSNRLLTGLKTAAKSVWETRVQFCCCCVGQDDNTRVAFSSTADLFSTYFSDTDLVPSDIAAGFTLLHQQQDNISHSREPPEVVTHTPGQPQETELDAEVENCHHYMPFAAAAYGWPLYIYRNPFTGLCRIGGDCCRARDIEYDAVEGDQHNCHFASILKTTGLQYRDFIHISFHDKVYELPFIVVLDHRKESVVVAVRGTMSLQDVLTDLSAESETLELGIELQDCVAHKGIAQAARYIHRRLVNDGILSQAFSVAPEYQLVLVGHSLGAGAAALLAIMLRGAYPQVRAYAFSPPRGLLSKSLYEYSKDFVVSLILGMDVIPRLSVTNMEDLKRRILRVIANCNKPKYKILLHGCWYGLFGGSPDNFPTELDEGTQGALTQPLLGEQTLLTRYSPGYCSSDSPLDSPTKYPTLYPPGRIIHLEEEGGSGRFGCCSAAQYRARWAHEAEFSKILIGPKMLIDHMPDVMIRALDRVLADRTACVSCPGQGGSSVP
Procedure, shortened: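 Test system: Mouse DAGLb-overexpressing HEK293T membrane proteome | Input: 0.3 mg/mL membrane protein | Controls: DMSO-only high, gel background low | Also added: Fluorescent activity-based probe HT-01 at 1 µM | Medium: Dulbecco's phosphate-buffered saline (DPBS) | Signal: Reducing SDS-PAGE with in-gel fluorescence | Doses: One dose, 10 µM | Schedule: 30 min compound then 30 min probe, 37 °C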

inhibition	Compound
11% (inactive)	COc1ccc(-c2ccc(-c3cn(C(=O)N4CCCCC4c4ccccc4)nn3)cc2)cc1 (stereo not drawn)
64%	COc1ccccc1-c1ccc(-c2cn(C(=O)N3CCCCC3c3ccccc3)nn2)cc1 (stereo not drawn)
39% (inactive)	O=C(N1CCCCC1c1ccccc1)n1cc(C(O)(c2ccccc2)c2ccccc2)nn1 (stereo not drawn)
99%	COc1ccccc1-c1ccc(-c2cn(C(=O)N3CCCC(Cc4ccccc4)C3)nn2)cc1 (stereo not drawn)

Second part, the compound before the results:

Compound	inhibition
COc1ccccc1-c1ccc(-c2cn(C(=O)N3CCCCC3CCc3ccccc3)nn2)cc1 (stereo not drawn)	69%
O=C(N1CCCCC1CCc1ccccc1)n1cc(-c2ccc(-c3ccccc3)cc2)nn1 (stereo not drawn)	59%
O=C(N1CCCCC1c1ccccc1)n1cc(-c2ccc(-c3ccccc3)cc2)nn1 (stereo not drawn)	50%
COc1ccccc1-c1ccc(-c2cn(C(=O)N3CCC(Cc4ccccc4)CC3)nn2)cc1	98%
